In ChEMBL document CHEMBL4425108, “A Selective and Slowly Reversible Inhibitor of l-Type Amino Acid Transporter 1 (LAT1) Potentiates Antiproliferative Drug Efficacy in Cancer Cells” (J Med Chem, 2016):
Activity calls are given as the source filed them. The calls are words filed in the database; no cut-off is given here.

Key:
HT-29 = experiment: Growth inhibition of human HT-29 cells measured after 96 hrs by Coulter counter based cell counting method; format: functional; details: HT-29, 96 h
[1] = Growth inhibition of human YD38 cells measured after 4 days by MTT assay; format: functional; details: 96 h
[2] = Ratio of IC50 for human HT-29 cells to IC50 for leucine uptake at LAT1 in human HT-29 cells
[3] = Ratio of IC50 for human YD-38 cells to IC50 for leucine uptake at LAT1 in human YD-38 cells
[4] = target: T1, Large neutral amino acids transporter small subunit 1 (Homo sapiens, UniProt Q01650); experiment: Inhibition of [14C]-L-leucine uptake at LAT1 in human YD-38 cells after 1 hr by liquid scintillation counting; format: cell-based
MCF7 [5] = experiment: Antiproliferative activity against human MCF7 cells assessed as reduction in cell viability measured after 72 hrs by resazurin dye-based fluorimetric analysis; format: functional; details: for IC50: MCF7, 72 h
In short: (§1)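 MCF-7 cells were seeded at 2 × 10^4 cells/well on collagen-coated plates and treated one day later. Agents were given alone or combined (25 or 100 µM with 100 µM partner drug) in growth medium for 3 days. Viability was read daily by resazurin fluorescence (ex 560/em 590 nm) and expressed relative to untreated controls.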

MCF7 [6] = experiment: Antiproliferative activity against human MCF7 cells assessed as reduction in cell viability at 100 measured after 24 hrs by resazurin dye-based fluorimetric analysis; format: functional; in short: as §1
MCF7 [7] = experiment: Antiproliferative activity against human MCF7 cells assessed as reduction in cell viability at 100 measured after 48 hrs by resazurin dye-based fluorimetric analysis; format: functional; in short: as §1
MCF7 [8] = experiment: Antiproliferative activity against human MCF7 cells assessed as reduction in cell viability at 100 measured after 72 hrs by resazurin dye-based fluorimetric analysis; format: functional; in short: as §1
[9] = target: T1, Large neutral amino acids transporter small subunit 1; experiment: Competitive inhibition of [14C]-L-leucine uptake at LAT1 in human MCF7 cells preincubated for 5 mins followed by addition of substrate measured during 5 mins by liquid scintillation counting; format: cell-based
[10] = target: T1, Large neutral amino acids transporter small subunit 1; experiment: Potency index, ratio of IC50 for 2-amino-2-norbornanecarboxylic acid to IC50 for test compound for inhibition of [14C]-L-leucine uptake at LAT1 in human MCF7 cells; format: cell-based
[11] = target: T1, Large neutral amino acids transporter small subunit 1; experiment: Inhibition of LAT1 in human MCF7 cells assessed as potentiation of bestatin-induced antiproliferative activity by measuring reduction in cell viability at 100 uM measured after 24 hrs by resazurin dye-based fluorimetric analysis
In short: (§2)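 MCF-7 cells seeded 2 × 10^4/well on collagen-coated plates, treated one day later in growth medium with inhibitor (25 or 100 µM) plus bestatin or cisplatin (100 µM) for up to 3 days. Viability read daily by resazurin fluorescence (ex 560/em 590 nm). Viability is treated relative to untreated control. Mean ± SD, n=3.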

[12] = target: T1, Large neutral amino acids transporter small subunit 1; experiment: Inhibition of LAT1 in human MCF7 cells assessed as potentiation of cisplatin-induced antiproliferative activity by measuring reduction in cell viability at 100 uM measured after 24 hrs by resazurin dye-based fluorimetric analysis; in short: as §2
[13] = target: T1, Large neutral amino acids transporter small subunit 1; experiment: Inhibition of LAT1 in human MCF7 cells assessed as potentiation of bestatin-induced antiproliferative activity by measuring reduction in cell viability at 100 uM measured after 48 hrs by resazurin dye-based fluorimetric analysis; in short: as §2
[14] = target: T1, Large neutral amino acids transporter small subunit 1; experiment: Inhibition of LAT1 in human MCF7 cells assessed as potentiation of cisplatin-induced antiproliferative activity by measuring reduction in cell viability at 100 uM measured after 48 hrs by resazurin dye-based fluorimetric analysis; in short: as §2
[15] = target: T1, Large neutral amino acids transporter small subunit 1; experiment: Inhibition of LAT1 in human MCF7 cells assessed as potentiation of bestatin-induced antiproliferative activity by measuring reduction in cell viability at 100 uM measured after 72 hrs by resazurin dye-based fluorimetric analysis; in short: as §2
[16] = target: T1, Large neutral amino acids transporter small subunit 1; experiment: Inhibition of LAT1 in human MCF7 cells assessed as potentiation of cisplatin-induced antiproliferative activity by measuring reduction in cell viability at 100 uM measured after 72 hrs by resazurin dye-based fluorimetric analysis; in short: as §2
[17] = target: T1, Large neutral amino acids transporter small subunit 1; experiment: Drug uptake in human MCF7 cells assessed as LAT1 mediated drug transport per mg of protein at 100 uM after 30 mins by HPLC analysis; format: ADME, cell-based; details: mcf7, 0.5 h
In short: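 MCF-7 monolayers were incubated with 100 µM compound in HBSS at 37 °C for 5 or 30 min. Cells got three washes with ice-cold or warm (37 °C) HBSS; in the warm 30 min arm they were washed after 5 min and again after 30 min. Lysates (0.1 M NaOH) were quantified by HPLC-UV against a spiked lysate standard curve and normalised to protein (Bio-Rad assay).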

T1 sequence (Q01650 whole entry): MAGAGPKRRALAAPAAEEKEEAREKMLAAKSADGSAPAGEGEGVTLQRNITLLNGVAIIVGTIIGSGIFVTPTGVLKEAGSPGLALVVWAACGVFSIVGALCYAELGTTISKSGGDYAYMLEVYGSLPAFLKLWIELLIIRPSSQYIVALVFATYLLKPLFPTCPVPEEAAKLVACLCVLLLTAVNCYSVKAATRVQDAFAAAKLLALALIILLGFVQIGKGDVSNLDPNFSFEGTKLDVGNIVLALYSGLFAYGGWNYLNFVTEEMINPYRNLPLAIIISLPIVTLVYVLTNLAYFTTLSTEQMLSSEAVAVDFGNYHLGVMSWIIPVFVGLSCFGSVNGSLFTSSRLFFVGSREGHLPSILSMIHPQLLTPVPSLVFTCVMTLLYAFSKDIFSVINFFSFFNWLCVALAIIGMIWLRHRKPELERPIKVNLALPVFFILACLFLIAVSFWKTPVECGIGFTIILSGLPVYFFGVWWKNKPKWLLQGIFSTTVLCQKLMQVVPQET

| IC50 [4] [µM] | IC50 (MCF7 [5]) [µM] | IC50 [9] [µM] | Ratio IC50 [10] | Drug uptake [17] [nmol/mg] | Structure (SMILES) | IC50 (HT-29) [µM] | IC50 [1] [µM] | Ratio IC50 [2] | Ratio IC50 [3] | Activity (MCF7 [5]) | Activity (MCF7 [6]) [%] | Activity (MCF7 [7]) | Activity (MCF7 [8]) | Activity [11] [%] | Activity [12] [%] | Activity [13] | Activity [14] | Activity [15] [%] | Activity [16] [%] |
| --- | --- | --- | --- | --- | --- | --- | --- | --- | --- | --- | --- | --- | --- | --- | --- | --- | --- | --- | --- |
| 0.79 | – | – | – | – | Nc1cc(COc2c(Cl)cc(C[C@H](N)C(=O)O)cc2Cl)c2oc(-c3ccccc3)nc2c1 | 4.1 | 69 | 68 - 87 | 68 - 87 | – | – | – | – | – | – | – | – | – | – |
| – | 541 | – | – | – | CC(C)C[C@H](NC(=O)[C@@H](O)[C@H](N)Cc1ccccc1)C(=O)O [UBENIMEX] | – | – | – | – | Dose-dependent effect | 3.4 | 7.5% | inactive | – | – | – | – | – | – |
| – | 362 | 112 | 6 to 6.2 | 11.9 | NC1(C(=O)O)CC2CCC1C2 (centres undefined) | – | – | – | – | Dose-dependent effect | 13.9 | inactive | 24.1% | 30.8 | 35.9 | inactive | inactive | 3.13 | 42.7 |
